ChEMBL document CHEMBL1122037, “Use of adenine nucleotide derivatives to assess the potential of exo-active-site-directed reagents as species- or isozyme-specific enzyme inactivators. 4. Interactions of adenosine 5'-triphosphate derivatives with adenylate kinases from Escherichia coli and rat tissues” (J Med Chem, 1982)
Several values for one entry are separate records, joined by “and”; a condition that tells them apart may be missing. Equal values may be shown once.

How the values were obtained:
Escherichia coli [1] = assay: Ability to inhibit Escherichia coli adenylate kinase II, activity expressed as Maximum velocity; format: ADME; conditions: in vitro
Outline: (§1)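 Coupled spectrophotometric assay (pyruvate kinase/lactate dehydrogenase, NADH oxidation) in 0.1 M Tris-HCl pH 7.6 with 2 mM MgSO4, 0.12 M KCl, 0.31 mM PEP, 0.38 mM NADH and 0.25 mM AMP. Derivatives were added as 1:1 Mg complexes. KM was obtained from linear Lineweaver-Burk plots using five or more substrate levels spanning 0.5–4.0 × KM. Inhibition was typed as competitive or noncompetitive versus ATP.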

Escherichia coli [2] = assay: Ability to inactivate Escherichia coli adenylate kinase after exposing enzyme to 0 mM levels of MgATP at concentration of 11.8 mM, pH 7.6
Outline: (§2)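 E. coli B enzyme, partially purified 27-fold (fraction IV), exposed 6 h at 22 °C, pH 7.6, to the Mg2+ 1:1 complex of the ATP derivative in the Tris/MgSO4/KCl reaction buffer, with or without MgATP. Aliquots withdrawn at intervals and assayed spectrophotometrically with 1 mM ATP. Activity was compared with controls lacking the derivative. Read-out is % inactivation after 6 h.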

[3] = molecular target: Adenylate kinase 2, mitochondrial (Rattus norvegicus) (UniProt P29410); assay: Ability to inhibit rat adenylate kinase II, […]
Outline: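 Rat adenylate kinase isozyme II. ATP derivatives were used as 1:1 Mg²⁺ complexes and varied against ATP as phosphate donor. Coupled PK/LDH NADH-oxidation spectrophotometric assay in 0.1 M Tris-HCl pH 7.6 with 2 mM MgSO₄, 0.12 M KCl, 0.31 mM PEP, 0.38 mM NADH and 0.25 mM AMP. Inhibition type was assigned as competitive or noncompetitive with respect to ATP from initial-velocity kinetics.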

Escherichia coli [4] = assay: Ability to inactivate adenylate kinase was determined, after exposing enzyme to mM levels of MgATP at pH 7.6 at a concentration of 26.0; outline: as §2
Escherichia coli [5] = assay: Ability to inactivate adenylate kinase was determined, after exposing enzyme to mM levels of MgATP at pH 7.6 at a concentration of 9.9; outline: as §2
Rattus norvegicus [6] = species on record: Rattus norvegicus; assay: Ability of to inactivate rat muscle adenylate kinase was determined activity expresses as Percent loss of inactivation
Outline: (§3)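 Rat muscle enzyme preincubated at 22 °C with the 1:1 Mg2+ complex of the derivative, alone or with added AMP or ATP. Aliquots were assayed at intervals in the coupled system containing 1 mM ATP, alongside controls lacking the derivative. Half-time of inactivation was taken from pseudo-first-order plots, or % activity loss at 5–6 h was reported.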

Escherichia coli [7] = assay: Ability to inactivate adenylate kinase was determined, after exposing enzyme to mM levels of MgATP at pH 7.6 at a concentration of 9.7; outline: as §2
Rattus norvegicus [8] = species on record: Rattus norvegicus; assay: Ability of the 1.42 mM compound to inactivate rat muscle adenylate kinase was determined, after exposing enzyme to 2.2 mM levels of ATP activity expressed as percent loss of inactivation; outline: as §3
[9] = tested on: Adenylate kinase, muscle isozyme (Rattus norvegicus); assay: Ability of the 1.14 mM compound to inactivate rat muscle adenylate kinase was determined, after exposing enzyme to 0 mM levels of MgATP, activity expressed as percent loss of inactivation
Escherichia coli [10] = assay: Ability to inactivate Escherichia coli adenylate kinase after exposing enzyme to 0 mM levels of MgATP at concentration of 13.5 mM, pH 7.6; outline: as §2
Rattus norvegicus [11] = species on record: Rattus norvegicus; assay: Ability to inhibit rat adenylate kinase II, activity expressed as Maximum velocity; format: ADME; outline: as §1
[12] = molecular target: Adenylate kinase 2, mitochondrial (Rattus norvegicus, UniProt P29410); assay: Ability to inhibit rat adenylate kinase II, activity expressed as Inhibition constant; outline: as §1
Rattus norvegicus [13] = species on record: Rattus norvegicus; assay: Ability to inhibit rat adenylate kinase III, activity expressed as Maximum velocity; format: ADME; conditions: in vitro; outline: as §1
[14] = molecular target: T1, GTP:AMP phosphotransferase AK3, mitochondrial (Rattus norvegicus, UniProt P29411); assay: Ability to inhibit rat adenylate kinase III, activity expressed as Inhibition constant; Competitive inhibition; outline: as §1
[15] = molecular target: Adenylate kinase (Escherichia coli) (UniProt P69441); assay: Ability to inhibit Escherichia coli adenylate kinase II activity expressed as half maximal velocity
[16] = tested on: Adenylate kinase, muscle isozyme (Rattus norvegicus); assay: Ability of the 0.094 mM compound to inactivate rat muscle adenylate kinase was determined, after exposing enzyme to 1.4 mM levels of ATP activity expressed as % loss of inactivation
[17] = molecular target: Adenylate kinase (Escherichia coli) (UniProt P69441); assay: Ability of the 9 mM compound to inactivate adenylate kinase was determined, after exposing enzyme to 0 mM levels of MgATP in 6 h at 22 degree C
Escherichia coli [18] = assay: Ability to inactivate Escherichia coli adenylate kinase after exposing enzyme to 0 mM levels of MgATP at concentration of 8.1 mM, pH 7.6; outline: as §2
Rattus norvegicus [19] = species on record: Rattus norvegicus; assay: Ability to inhibit rat adenylate kinase III, activity expressed as half-maximal velocity; format: ADME; outline: as §1
Escherichia coli [20] = assay: Ability of 13.2 mM compound to inactivate Escherichia coli adenylate kinase was determined, after exposing enzyme to 10.7 mM levels of MgATP after 6 hr at 22 degree C; outline: as §2
Rattus norvegicus [21] = species on record: Rattus norvegicus; assay: Ability to inhibit rat adenylate kinase II, activity expressed as half-maximal velocity; format: ADME; conditions: in vitro; outline: as §1
Escherichia coli [22] = assay: Ability of 13.2 mM compound to inactivate Escherichia coli adenylate kinase was determined, after exposing enzyme to 0 mM levels of MgATP after 6 hr at 22 degree C; outline: as §2
[23] = molecular target: Adenylate kinase (Escherichia coli) (UniProt P69441); assay: Ability to inactivate adenylate kinase was determined, after exposing enzyme to mM levels of MgATP at pH 7.6
Escherichia coli [24] = assay: Ability to inactivate Escherichia coli adenylate kinase after exposing enzyme to 0 mM levels of MgATP at concentration of 4.5mM, pH 7.6 for 6 h; format: functional; outline: as §2
Rattus norvegicus [25] = species on record: Rattus norvegicus; assay: Ability of the 1.10 mM compound to inactivate rat muscle adenylate kinase was determined, after exposing enzyme to 2.2 mM levels of ATP activity expressed as percent loss of inactivation; outline: as §3
Escherichia coli [26] = assay: Ability to inhibit Escherichia coli adenylate kinase II activity expressed as half maximal velocity; format: ADME, organism-based; conditions: in vivo
Outline: (§4)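 E. coli B adenylate kinase, partially purified 27-fold (streptomycin, ammonium sulfate fractionation, DEAE-cellulose; fraction IV). ATP derivatives tested as 1:1 Mg²⁺ complexes as phosphate donor. Coupled PK/LDH NADH-oxidation spectrophotometric assay in 0.1 M Tris-HCl pH 7.6 with 2 mM MgSO₄, 0.12 M KCl, 0.31 mM PEP, 0.38 mM NADH and 0.25 mM AMP. Constants came from linear Lineweaver-Burk plots of initial velocity, using ≥5 substrate levels across 0.5–4.0 × KM.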

Escherichia coli [27] = assay: Ability to inhibit Escherichia coli adenylate kinase II activity expressed as Maximum velocity; format: ADME; outline: as §4
Escherichia coli [28] = assay: Ability inactivate Escherichia coli adenylate kinase was determined, after exposing enzyme to mM levels of MgATP at pH 7.6; outline: as §2
[29] = molecular target: T1, GTP:AMP phosphotransferase AK3, mitochondrial; assay: Ability to inhibit rat adenylate kinase III, activity expressed as Inhibition constant; outline: as §1

CC(=O)NCCCCCCNc1nc2c(N)ncnc2n1C1O[C@H](COP(=O)(O)OP(=O)(O)OP(=O)(O)O)[C@@H](O)[C@H]1O (stereo partly drawn)
Vmax (Escherichia coli [1]): 0%

CN(CCCN(C)C(=O)CCCNc1ncnc2c1ncn2[C@@H]1O[C@H](COP(=O)(O)OP(=O)(O)OP(=O)(O)O)[C@@H](O)[C@H]1O)C(=O)CCCNC(=O)CI
Inactivation (Escherichia coli [2]): 0%

NC(=O)CI
Loss of inactivation [3]: 0%

O=C(CI)NCCCCCCNc1ncnc2c1ncn2[C@@H]1O[C@H](COP(=O)(O)OP(=O)(O)OP(=O)(O)O)[C@@H](O)[C@H]1O
Inactivation (Escherichia coli [4]): 46% and 47%
Inactivation (Escherichia coli [5]): 25%
Loss of inactivation (Rattus norvegicus [6]): 8%
Inactivation (Escherichia coli [7]): 25%

O=C(CI)NCCCC(=O)NCCCCCCNc1ncnc2c1ncn2[C@@H]1O[C@H](COP(=O)(O)OP(=O)(O)OP(=O)(O)O)[C@@H](O)[C@H]1O
Loss of inactivation (Rattus norvegicus [8]): 0%

CC(=O)NCCCCCCCCNc1ncnc2c1ncn2C1O[C@H](COP(=O)(O)O)[C@@H](O)[C@H]1O (stereo partly drawn)
Loss of inactivation [9]: 0%

O=C(CI)NCCCCCC(=O)NCCCCNc1ncnc2c1ncn2[C@@H]1O[C@H](COP(=O)(O)OP(=O)(O)OP(=O)(O)O)[C@@H](O)[C@H]1O
Inactivation (Escherichia coli [10]): 5%

CN(CCCCCCN(C)c1ncnc2c1ncn2[C@@H]1O[C@H](COP(=O)(O)OP(=O)(O)OP(=O)(O)O)[C@@H](O)[C@H]1O)C(=O)CCCCCCNC(=O)CI
Vmax (Rattus norvegicus [11]): 0%
Ki [12]: 1800 µM
Vmax (Rattus norvegicus [13]): 0%
Ki [14]: 2200 µM
Inactivation [15]: 0%

NCCCCCCNc1nc2c(N)ncnc2n1C1O[C@H](COP(=O)(O)OP(=O)(O)OP(=O)(O)O)[C@@H](O)[C@H]1O (stereo partly drawn)
Vmax (Escherichia coli [1]): 0%

O=C(CI)NCCCCCCCCNc1ncnc2c1ncn2C1O[C@H](CO)[C@@H](O)[C@H]1O (stereo partly drawn)
Loss of inactivation [16]: 30%

CN(CCCCCCN(C)c1ncnc2c1ncn2[C@@H]1O[C@H](COP(=O)(O)OP(=O)(O)OP(=O)(O)O)[C@@H](O)[C@H]1O)C(=O)CCCCCNC(=O)CI
Vmax (Rattus norvegicus [11]): 0%
Ki [12]: 1900 µM
Vmax (Rattus norvegicus [13]): 0%
Ki [14]: 2400 µM
Inactivation [15]: 1%

O=C(CI)NCCCCNc1ncnc2c1ncn2[C@@H]1O[C@H](COP(=O)(O)OP(=O)(O)OP(=O)(O)O)[C@@H](O)[C@H]1O
Inactivation [17]: 2%

Nc1ncnc2c1nc(NCCCCCCNC(=O)CI)n2[C@@H]1O[C@H](COP(=O)(O)OP(=O)(O)OP(=O)(O)O)[C@@H](O)[C@H]1O
Ki [12]: 300 µM

O=C(CI)NCCCCCCC(=O)NCCCCCCNc1ncnc2c1ncn2[C@@H]1O[C@H](COP(=O)(O)OP(=O)(O)OP(=O)(O)O)[C@@H](O)[C@H]1O
Inactivation (Escherichia coli [18]): 4%

O=C(CI)NCCCCCNc1ncnc2c1ncn2[C@@H]1O[C@H](COP(=O)(O)OP(=O)(O)OP(=O)(O)O)[C@@H](O)[C@H]1O
Km (Rattus norvegicus [19]): 400 µM
Vmax (Rattus norvegicus [11]): 21%
Inactivation (Escherichia coli [20]): 36%
Vmax (Rattus norvegicus [13]): 9%
Ki [14]: 6200 µM
Km (Rattus norvegicus [21]): 1000 µM
Inactivation (Escherichia coli [22]): 37%

CN(CCCN(C)C(=O)CCCCNc1ncnc2c1ncn2[C@@H]1O[C@H](COP(=O)(O)OP(=O)(O)OP(=O)(O)O)[C@@H](O)[C@H]1O)C(=O)CCCCNC(=O)OCc1ccccc1
Vmax (Escherichia coli [1]): 0%

NCCCCCNc1ncnc2c1ncn2C1O[C@H](COP(=O)(O)OP(=O)(O)OP(=O)(O)O)[C@@H](O)[C@H]1O (stereo partly drawn)
Vmax (Escherichia coli [1]): 0%

O=C(CI)NCCCCCCCCNc1ncnc2c1ncn2[C@@H]1O[C@H](COP(=O)(O)OP(=O)(O)OP(=O)(O)O)[C@@H](O)[C@H]1O
Km (Rattus norvegicus [19]): 1100 µM
Vmax (Rattus norvegicus [11]): 5%
Vmax (Rattus norvegicus [13]): 6%
Inactivation [23]: 12%
Km (Rattus norvegicus [21]): 400 µM

O=C(CI)NCCCCCCCNc1ncnc2c1ncn2[C@@H]1O[C@H](COP(=O)(O)OP(=O)(O)OP(=O)(O)O)[C@@H](O)[C@H]1O
Inactivation (Escherichia coli [24]): 7%
Loss of inactivation (Rattus norvegicus [25]): 20%

Nc1ncnc2c1ncn2[C@@H]1O[C@H](COP(=O)(O)OP(=O)(O)OP(=O)(O)O)[C@@H](O)[C@H]1O [ADENOSINE TRIPHOSPHATE]
Km (Rattus norvegicus [19]): 90 µM
Km (Escherichia coli [26]): 60 µM
Vmax (Rattus norvegicus [11]): 100%
Vmax (Escherichia coli [27]): 100%
Vmax (Rattus norvegicus [13]): 100%
Km (Rattus norvegicus [21]): 90 µM

CN(CCCCN(C)c1ncnc2c1ncn2[C@@H]1O[C@H](COP(=O)(O)OP(=O)(O)OP(=O)(O)O)[C@@H](O)[C@H]1O)C(=O)CCCCCCNC(=O)CI
Inactivation (Escherichia coli [28]): 2%
Vmax (Rattus norvegicus [11]): 0%
Ki [12]: 1600 µM
Vmax (Escherichia coli [27]): 0%
Vmax (Rattus norvegicus [13]): 0%
Ki [14]: 2100 µM

O=C(CI)NCCNc1ncnc2c1ncn2[C@@H]1O[C@H](COP(=O)(O)OP(=O)(O)OP(=O)(O)O)[C@@H](O)[C@H]1O
Km (Rattus norvegicus [19]): 400 µM
Vmax (Rattus norvegicus [11]): 5%
Ki [29]: 5900 µM
Vmax (Rattus norvegicus [13]): 2%
Km (Rattus norvegicus [21]): 1600 µM
